Results reported in ChEMBL document CHEMBL1145213, “Lipopolysaccharide sequestrants: structural correlates of activity and toxicity in novel acylhomospermines” (J Med Chem, 2005).

Columns and labels:
[1] = test system: Lipopolysaccharide (LPS); assay: Effective dose required for binding to lipopolysaccharide using Fluorescence Displacement Assay; Range is ~1-2 uM
How it was run: (§1)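 BODIPY-TR-cadaverine displacement from LPS. Compounds from 5 mM DMSO stocks were serially diluted two-fold in 50 mM Tris pH 7.4 down to 0.596 nM final. An LPS/probe mixture was added and end-point fluorescence was read at 620 nm; probe de-quenching reports binding. ED50 was computed from displacement curves, with polymyxin B as the reference on every plate.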

[2] = test system: Lipopolysaccharide (LPS); assay: Effective dose required for binding to lipopolysaccharide using Fluorescence Displacement Assay; how it was run: as §1
[3] = species: Homo sapiens; assay: Inhibitory concentration required to inhibit LPS-induced TNF-alpha production in ex vivo human whole blood assay; type: functional, organism-based
How it was run: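 Fresh EDTA-anticoagulated whole blood from healthy volunteers was mixed with an equal volume of 20 ng/ml E. coli O111:B4 LPS plus graded compound concentrations diluted in saline and incubated for 4 h. TNF-α was quantified by a multiplexed flow-cytometric cytokine bead array against recombinant cytokine standards. IC50 was derived from dose-response.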

[4] = In vitro inhibitory concentration required to inhibit LPS-induced nitric oxide production in J774A.1 cells; type: functional, cell-based; settings: Mus musculus, J774.A1
How it was run: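 Murine J774A.1 macrophages were plated at ~10^5/ml and stimulated with 10 ng/ml LPS. Serially diluted compounds were added at the same time, with polymyxin B as reference, and cells were incubated for 16 h. Nitrite in the supernatant was measured by Griess reaction (15 min, room temperature, dark; A535) against a sodium nitrite standard curve. IC50 was taken from dose-response. Viability was checked in parallel by XTT.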

[5] = test system: Mus musculus; assay: Protection of LPS-induced lethality in mice sensitized by D-galactosamine was determined after 200 ug administered ip at 0 hour and activity expressed as dead/total (0/5); type: functional
[6] = test system: Mus musculus; assay: Protection of LPS-induced lethality in mice sensitized by D-galactosamine was determined after 200 ug administered ip at -4 hour and activity expressed as dead/total (1/5); type: functional
[7] = test system: Mus musculus; assay: Protection of LPS-induced lethality in mice sensitized by D-galactosamine was determined after 200 ug administered ip at -2 hour and activity expressed as dead/total (0/5); type: functional
[8] = test system: Mus musculus; assay: Protection of LPS-induced lethality in mice was determined after administration of 100 ug and activity expressed as dead/total (0/5); type: functional
[9] = test system: Mus musculus; assay: Protection of LPS-induced lethality in mice was determined after administration of 0 ug and activity expressed as dead/total (5/5); type: functional
[10] = test system: Mus musculus; assay: Protection of LPS-induced lethality in mice was determined after administration of 10 ug and activity expressed as dead/total (5/5); type: functional
[11] = test system: Mus musculus; assay: Protection of LPS-induced lethality in mice sensitized by D-galactosamine was determined after 200 ug administered ip at 1 hour and activity expressed as dead/total (5/5); type: functional
[12] = test system: Mus musculus; assay: Protection of LPS-induced lethality in mice sensitized by D-galactosamine was determined after 200 ug administered ip at -6 hour and activity expressed as dead/total (1/5); type: functional
[13] = biological target: Lipopolysaccharide (LPS); assay: Dissociation constant against lipopolysaccharide
How it was run: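 Isothermal titration calorimetry at 37 °C in 50 mM Tris pH 7.4, ligand and LPS in the same buffer. E. coli O111:B4 LPS was titrated in 35 injections at 360 s intervals into the cell holding the acylhomospermine, with stirring at 310 rpm. Controls injected LPS into buffer. KD was obtained from fitting the binding isotherm.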

[14] = test system: Mus musculus; assay: Protection of LPS-induced lethality in mice was determined after administration of 200 ug and activity expressed as dead/total (0/5); type: functional
[15] = test system: Mus musculus; assay: Protection of LPS-induced lethality in mice sensitized by D-galactosamine was determined after 200 ug administered ip at 2 hour and activity expressed as dead/total (4/5); type: functional
[16] = test system: Mus musculus; assay: Protection of LPS-induced lethality in mice was determined after administration of 50 ug and activity expressed as dead/total (2/5); type: functional
[17] = test system: Mus musculus; assay: Protection of LPS-induced lethality in mice was determined after administration of 200 ug and activity expressed as dead/total (1/5); type: functional
[18] = test system: Mus musculus; assay: Protection of LPS-induced lethality in mice was determined after administration of 100 ug and activity expressed as dead/total (4/5); type: functional
[19] = test system: Mus musculus; assay: Protection of LPS-induced lethality in mice was determined after administration of 50 ug and activity expressed as dead/total (5/5); type: functional
[20] = test system: Mus musculus; assay: Protection of LPS-induced lethality in mice was determined after administration of 100 ug and activity expressed as dead/total (2/5); type: functional
[21] = test system: Mus musculus; assay: Protection of LPS-induced lethality in mice was determined after administration of 50 ug and activity expressed as dead/total (4/5); type: functional
[22] = test system: Mus musculus; assay: Protection of LPS-induced lethality in mice was determined after administration of 500 ug and activity expressed as dead/total (4/5); type: functional

Row | ED50 [1] [µM] | ED50 [2] [µM] | IC50 [3] [µM] | IC50 [4] [µM] | Molecule | other results
1 | < 2 | – | – | – | CCCCCCCCCCCCCCC(=O)NCCCN(CCCN(CCCCN(CCCNC(=O)OC(C)(C)C)C(=O)OC(C)(C)C)C(=O)OC(C)(C)C)C(=O)OC(C)(C)C | –
2 | – | 2.44 | 2.31 | 4.35 | CCCCCCCCCCCCCCCCCCC(=O)NCCCNCCCNCCCCNCCCN | –
3 | – | 1.2 | – | – | POLYMYXIN B | –
4 | – | 107 | 36.6 | 171 | CC(=O)NCCCNCCCNCCCCNCCCN | –
5 | < 2 | – | – | – | CCCCCCCCCC(=O)NCCCN(CCCN(CCCCN(CCCNC(=O)OC(C)(C)C)C(=O)OC(C)(C)C)C(=O)OC(C)(C)C)C(=O)OC(C)(C)C | –
6 | < 2 | – | – | – | NCCCNCCCCNCCCN | –
7 | – | 8.67 | 63.1 | 10.1 | CCCCCCCCCCCCCCC(=O)NCCCNCCCNCCCCNCCCNCCCNC(=O)CCCCCCCCCCCCCC | –
8 | – | 66.7 | 120 | 13.9 | CCCCCCCCCCCCCCCCCCC(=O)NCCCNCCCNCCCCNCCCNCCCNC(=O)CCCCCCCCCCCCCCCCCC | –
9 | < 2 | – | – | – | CC(C)(C)OC(=O)NCCCN(CCCCN(CCCN(CCCN)C(=O)OC(C)(C)C)C(=O)OC(C)(C)C)C(=O)OC(C)(C)C | –
10 | – | 1.08 | 16.5 | 23.5 | CCCCCCCCCC(=O)NCCCNCCCNCCCCNCCCN | –
11 | < 2 | – | – | – | CCCCCCCCCCCCCCCCCCC(=O)NCCCN(CCCN(CCCCN(CCCNC(=O)OC(C)(C)C)C(=O)OC(C)(C)C)C(=O)OC(C)(C)C)C(=O)OC(C)(C)C | –

Continued, molecule first:

Row | Molecule | ED50 [1] [µM] | ED50 [2] [µM] | IC50 [3] [µM] | IC50 [4] [µM] | other results
12 | CCCCCCCCCCCCCCCCC(=O)NCCCN(CCCN(CCCCN(CCCNC(=O)OC(C)(C)C)C(=O)OC(C)(C)C)C(=O)OC(C)(C)C)C(=O)OC(C)(C)C | < 2 | – | – | – | –
13 | CCCCCCCCC(=O)NCCCNCCCNCCCCNCCCN | – | 0.92 | 31.1 | 52.5 | –
14 | CCCCCCCCCCCCCCCCC(=O)NCCCNCCCNCCCCNCCCN | – | 1.37 | 1.91 | 4.22 | Dead [5]: 0; Dead [6]: 1; Dead [7]: 0; Dead [8]: 0; Dead [9]: 5; Dead [10]: 5; Dead [11]: 5; Dead [12]: 1; Kd [13]: 1.21 µM; Dead [14]: 0; Dead [15]: 4; Dead [16]: 2
15 | CCCCCCCCCC(=O)NCCCNCCCNCCCCNCCCNCCCNC(=O)CCCCCCCCC | – | 0.76 | 10 | 1.47 | –
16 | CCCCCCCCCCCCCCCCC(=O)NCCCNCCCNCCCCNCCCNCCCNC(=O)CCCCCCCCCCCCCCCC | – | 52.5 | 37.1 | 14.2 | –
17 | CC(=O)NCCCN(CCCN(CCCCN(CCCNC(=O)OC(C)(C)C)C(=O)OC(C)(C)C)C(=O)OC(C)(C)C)C(=O)OC(C)(C)C | < 2 | – | – | – | –
18 | CCCCCCCCC(=O)NCCCN(CCCN(CCCCN(CCCNC(=O)OC(C)(C)C)C(=O)OC(C)(C)C)C(=O)OC(C)(C)C)C(=O)OC(C)(C)C | < 2 | – | – | – | –
19 | CCCCCCCCC(=O)NCCCNCCCNCCCCNCCCNCCCNC(=O)CCCCCCCC | – | 0.33 | 4.88 | 2.05 | Dead [17]: 1; Dead [9]: 5; Dead [10]: 5; Dead [18]: 4; Dead [19]: 5
20 | CCCCCCCCCCCC(=O)NCCCNCCCNCCCCNCCCNCCCNC(=O)CCCCCCCCCCC | – | 6.87 | 9.19 | 1.44 | Dead [20]: 2; Dead [21]: 4; Dead [22]: 4; Dead [17]: 1; Dead [9]: 5
21 | CCCCCCCCCCCCCCC(=O)NCCCNCCCNCCCCNCCCN | – | 1.35 | 2.27 | 3.69 | –
